Results reported in ChEMBL document CHEMBL1131137, “New platelet fibrinogen receptor glycoprotein IIb-IIIa antagonists: orally active series of N-alkylated amidines with a 6,6-bicyclic template” (J Med Chem, 1998).
Converted amounts (≈) assume the structure as drawn.

Tests used:
Cavia porcellus [1] = species on record: Cavia porcellus; experiment: In vitro inhibition of guinea pig Platelet-rich plasma (PRP) aggregation induced by 5 uM ADP; format: functional
Homo sapiens = species on record: Homo sapiens; experiment: In vitro inhibition of human Platelet-rich plasma (PRP) aggregation induced by 5 uM ADP; format: functional
Method in brief: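 PRP prepared by 120g 15-min spin of citrated venous blood (3.8% citrate, 1:9) from anesthetized male guinea pigs or male human volunteers, adjusted to 2.5–3.0 × 10⁸ platelets/mL with PPP. PRP warmed 2 min at 37 °C, compound or vehicle added, then 2 min later ADP (final 5 μM). Maximum aggregation compared with control; IC50 estimated.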

[2] = target: Integrin alpha-IIb/beta-3 (Homo sapiens, UniProt P05106+P08514); experiment: Inhibition of Fibrinogen binding to Immobilized Human Fibrinogen Receptor.; format: protein-complex assay
Method in brief: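 Human platelet GPIIb-IIIa purified (ConA-, heparin-Sepharose, Sephacryl S-300) and coated at 1.5 μg/mL in TBS with 0.0005% Triton, 24 h at 4 °C, then blocked with 3.5% BSA. Compound plus biotinylated fibrinogen (2 μg/mL before 1:1 mixing) incubated 24 h at room temperature. Detection by peroxidase-streptavidin and o-phenylenediamine, A490.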

[3] = Solubility in saline.; format: physicochemical; details: read-out: S
Method in brief: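 Solubility in saline determined by UV spectrophotometry.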

Cavia porcellus [4] = experiment: Inhibition of ex vivo platelet aggregation induced by 5 uM Adenosine diphosphate (ADP) 1 hour after oral administration at the dose of 37umol/kg; format: functional
Method in brief: (§1)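 Fasted male guinea pigs dosed orally at 37 μmol/kg in saline with 0.5% Tween 80, then anesthetized with pentobarbital at 1 h and bled. PRP adjusted to 3.0 × 10⁸/mL, preincubated 2 min, and aggregated with ADP (final 5 μM). Inhibition relative to three vehicle-treated controls per experiment; mean of three animals.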

Cavia porcellus [5] = experiment: Inhibition of ex vivo platelet aggregation induced by 5 uM Adenosine diphosphate (ADP) 1 hour after oral administration.; format: functional; method in brief: as §1
[6] = Concentration in plasma 1 hr after oral administration; format: ADME, cell-free; details: read-out: Plasma level
Method in brief: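 Male guinea pigs starved overnight, given prodrug orally at 37 μmol/kg in saline with 0.5% Tween 80. PPP taken 1 h post-dose under pentobarbital. Bioassay: treated PPP diluted with donor PPP, mixed with donor PRP, and aggregation to 5 μM ADP read against a standard curve of PPP spiked with the active acid.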

Sequence of Integrin alpha-IIb/beta-3 (P05106 27-788 limits assumed): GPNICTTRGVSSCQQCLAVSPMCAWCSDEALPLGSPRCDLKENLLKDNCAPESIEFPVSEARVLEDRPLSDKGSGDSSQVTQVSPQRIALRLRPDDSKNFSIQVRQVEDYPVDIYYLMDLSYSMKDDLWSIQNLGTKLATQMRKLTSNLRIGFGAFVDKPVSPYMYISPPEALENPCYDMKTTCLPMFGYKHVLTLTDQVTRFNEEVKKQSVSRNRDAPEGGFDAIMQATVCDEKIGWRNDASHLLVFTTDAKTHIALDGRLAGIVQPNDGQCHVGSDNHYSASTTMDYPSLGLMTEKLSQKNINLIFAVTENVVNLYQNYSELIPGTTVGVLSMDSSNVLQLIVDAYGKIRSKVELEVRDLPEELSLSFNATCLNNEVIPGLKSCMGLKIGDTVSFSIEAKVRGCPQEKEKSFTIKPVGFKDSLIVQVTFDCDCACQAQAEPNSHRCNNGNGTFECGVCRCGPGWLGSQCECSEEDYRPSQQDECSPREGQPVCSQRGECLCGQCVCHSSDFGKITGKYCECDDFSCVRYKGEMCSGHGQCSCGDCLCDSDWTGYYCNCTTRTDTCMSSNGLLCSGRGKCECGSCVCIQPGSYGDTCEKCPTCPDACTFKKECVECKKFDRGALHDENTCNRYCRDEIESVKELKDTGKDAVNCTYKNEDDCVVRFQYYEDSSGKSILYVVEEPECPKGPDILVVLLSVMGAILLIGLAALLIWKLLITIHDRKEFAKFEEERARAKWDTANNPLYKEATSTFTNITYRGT
Sequence of Integrin alpha-IIb/beta-3 (P08514 32-887 limits assumed): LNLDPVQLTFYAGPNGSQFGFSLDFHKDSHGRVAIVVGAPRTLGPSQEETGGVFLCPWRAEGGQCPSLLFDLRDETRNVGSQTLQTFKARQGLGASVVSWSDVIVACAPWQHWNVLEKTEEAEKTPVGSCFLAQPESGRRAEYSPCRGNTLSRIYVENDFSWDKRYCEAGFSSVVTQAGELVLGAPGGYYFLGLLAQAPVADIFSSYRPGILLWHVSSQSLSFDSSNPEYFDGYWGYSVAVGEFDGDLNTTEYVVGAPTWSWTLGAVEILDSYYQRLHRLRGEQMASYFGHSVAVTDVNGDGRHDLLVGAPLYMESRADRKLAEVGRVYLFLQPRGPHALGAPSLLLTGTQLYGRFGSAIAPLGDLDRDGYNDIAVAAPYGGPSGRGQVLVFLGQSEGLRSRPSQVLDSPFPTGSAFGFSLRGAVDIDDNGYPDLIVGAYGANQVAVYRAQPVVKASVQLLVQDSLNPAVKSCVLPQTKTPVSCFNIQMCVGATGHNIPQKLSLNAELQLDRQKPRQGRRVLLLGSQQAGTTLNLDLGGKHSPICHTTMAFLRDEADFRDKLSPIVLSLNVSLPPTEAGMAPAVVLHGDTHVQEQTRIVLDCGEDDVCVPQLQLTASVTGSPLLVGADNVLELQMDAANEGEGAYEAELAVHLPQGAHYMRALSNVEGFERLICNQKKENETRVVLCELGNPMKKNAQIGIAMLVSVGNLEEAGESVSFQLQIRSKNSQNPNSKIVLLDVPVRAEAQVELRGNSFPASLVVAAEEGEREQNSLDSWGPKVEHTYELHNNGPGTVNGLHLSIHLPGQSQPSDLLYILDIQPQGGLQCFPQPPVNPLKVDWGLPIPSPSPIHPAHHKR
Sequence of Integrin alpha-IIb/beta-3 (P08514 891-1039 limits assumed): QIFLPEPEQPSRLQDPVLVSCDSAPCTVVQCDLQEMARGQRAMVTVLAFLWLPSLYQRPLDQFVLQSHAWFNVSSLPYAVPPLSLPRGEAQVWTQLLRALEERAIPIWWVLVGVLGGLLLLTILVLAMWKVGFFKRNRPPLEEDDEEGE

Structure (SMILES) | IC50 (Cavia porcellus [1]) [µM] | IC50 (Homo sapiens) [µM] | IC50 [2] [nM] | other results
N=C(N)c1ccc(COc2ccc3ccc(CC(=O)O)cc3c2)cc1 | > 1000 |  |  | 
N=C(N)c1ccc(C(=O)Nc2ccc3c(c2)CN(CC(=O)O)CC3)cc1 | 6.6 | 0.29 |  | 
CCOC(=O)CC1COc2ccc(NC(=O)c3ccc(C(=N)N)cc3)cc2C1 (stereo not drawn) |  |  |  | solubility [3]: 410 µg/mL (≈ 1070 µM); inhibition in vivo at 37 µmol/kg (Cavia porcellus [4]): 40%
CCOC(=O)CC1CCc2ccc(NC(=O)c3ccc(C(=N)N4CCOCC4)cc3)cc2C1 (stereo not drawn) |  |  |  | solubility [3]: > 200000 µg/mL; Inhibition (Cavia porcellus [5]): 98%; concentration at 1 h [6]: 7300 nM
N=C(c1ccc(C(=O)Nc2ccc3c(c2)C[C@@H](CC(=O)O)CO3)cc1)N1CCOCC1 | 0.11 | 0.035 | 0.12 | 
CCC/N=C(\N)c1ccc(C(=O)Nc2ccc3c(c2)CC(CC(=O)OCC)CC3)cc1 (stereo not drawn) |  |  |  | Inhibition (Cavia porcellus [5]): 3%; concentration at 1 h [6]: < 180 nM
C#CCNC(=N)c1ccc(C(=O)Nc2ccc3c(c2)CC(CC(=O)OCC)CC3)cc1 (stereo not drawn) |  |  |  | solubility [3]: 1500 µg/mL (≈ 3590 µM); Inhibition (Cavia porcellus [5]): 99%; concentration at 1 h [6]: 1000 nM
CCOC(=O)CC1CCc2ccc(NC(=O)c3ccc(C(=N)NCc4ccco4)cc3)cc2C1 (stereo not drawn) |  |  |  | solubility [3]: 1060 µg/mL (≈ 2310 µM); Inhibition (Cavia porcellus [5]): 91%; concentration at 1 h [6]: 850 nM
CCOC(=O)CC1COc2ccc(NC(=O)c3ccc(C(=N)N4CCOCC4)cc3)cc2C1 (stereo not drawn) |  |  |  | solubility [3]: > 200000 µg/mL; Inhibition (Cavia porcellus [5]): 99%; concentration at 1 h [6]: 8400 nM
N=C(c1ccc(C(=O)Nc2ccc3c(c2)C[C@H](CC(=O)O)CO3)cc1)N1CCOCC1 |  | 0.36 | 2.6 | 
CCOC(=O)CC1CCc2ccc(NC(=O)c3ccc(C(=N)N)cc3)cc2C1 (stereo not drawn) |  |  |  | solubility [3]: 260 µg/mL (≈ 685 µM); inhibition in vivo at 37 µmol/kg (Cavia porcellus [4]): 41%
C=CCNC(=N)c1ccc(C(=O)Nc2ccc3c(c2)CC(CC(=O)OCC)CC3)cc1 (stereo not drawn) |  |  |  | Inhibition (Cavia porcellus [5]): 21%; concentration at 1 h [6]: 380 nM
N=C(N)c1ccc(/C=C/c2ccc3c(c2)CC(CC(=O)O)CC3)cc1 (stereo not drawn) | 5 |  |  | 
C#CCNC(=N)c1ccc(C(=O)Nc2ccc3c(c2)CC(CC(=O)O)CO3)cc1 (stereo not drawn) | 0.35 | 0.078 | 0.13 | 
C#CC/N=C(\N)c1ccc(C(=O)Nc2ccc3c(c2)CC(CC(=O)O)CC3)cc1 (stereo not drawn) | 0.3 | 0.1 | 0.16 | 
C#CCNC(=N)c1ccc(C(=O)Nc2ccc3c(c2)CC(CC(=O)OCC)CO3)cc1 (stereo not drawn) |  |  |  | solubility [3]: 106000 µg/mL (≈ 253000 µM); Inhibition (Cavia porcellus [5]): 99%; concentration at 1 h [6]: 3800 nM
N=C(c1ccc(C(=O)Nc2ccc3c(c2)CC(CC(=O)O)CO3)cc1)N1CCOCC1 (stereo not drawn) | 0.23 | 0.066 | 0.098 | 
C=CCNC(=N)c1ccc(C(=O)Nc2ccc3c(c2)CC(CC(=O)O)CC3)cc1 (stereo not drawn) | 0.49 |  | 0.26 | 

More lines, main results first:

IC50 (Cavia porcellus [1]) [µM] | IC50 (Homo sapiens) [µM] | IC50 [2] [nM] | Structure (SMILES) | other results
0.23 | 0.046 |  | N=C(N)c1ccc(NC(=O)c2ccc3c(c2)CC(CC(=O)O)CC3)cc1 (stereo not drawn) | 
0.19 | 0.08 | 0.15 | N=C(c1ccc(C(=O)Nc2ccc3c(c2)CC(CC(=O)O)CC3)cc1)N1CCOCC1 (stereo not drawn) | 
0.17 | 0.068 | 0.13 | CCCNC(=N)c1ccc(C(=O)Nc2ccc3c(c2)CC(CC(=O)O)CC3)cc1 (stereo not drawn) | 
 | 0.37 |  | N=C(N)c1ccc(CCc2ccc3c(c2)CC(CC(=O)O)CC3)cc1 (stereo not drawn) | 
0.37 | 0.057 | 0.12 | N=C(N)c1ccc(C(=O)Nc2ccc3c(c2)CC(CC(=O)O)CC3)cc1 (stereo not drawn) | inhibition in vivo at 37 µmol/kg (Cavia porcellus [4]): 8%
 | 0.049 | 0.073 | N=C(N)c1ccc(C(=O)Nc2ccc3c(c2)CC(CC(=O)O)CO3)cc1 (stereo not drawn) | 
 | 1.5 |  | N=C(N)c1ccc(COc2ccc3c(c2)CC(CC(=O)O)CC3)cc1 (stereo not drawn) | 
1.8 | 0.2 |  | CN(C(=O)c1ccc(C(=N)N)cc1)c1ccc2c(c1)CC(CC(=O)O)CC2 (stereo not drawn) | 
0.62 |  | 0.2 | NC(=NCc1ccco1)c1ccc(C(=O)Nc2ccc3c(c2)CC(CC(=O)O)CC3)cc1 (stereo not drawn) | 
